Sampled rows, rich in hits. Any-hit rate of the full collection: about 3.1%.
KCNQ1 act – potentiators or activators of KCNQ1 channel, primary screen, cell-based, thallium flux, high-throughput | Potassium voltage-gated channel subfamily KQT member 1 (Homo sapiens), P51787 | CHO-K1 KCNQ1, thallium flux FluxOR fluorescence; hits give high values | B-score at 10 µM | hit rate 0.35% among 310,000 | AID 2648, 2010;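 active = fluorescence ratio B-score, a plate-corrected score, at least three library SD, with initial intensity B-score within 5 SD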
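Assay system: stable KCNQ1 CHO-K1 line; medium: assay buffer, equal DMSO in all wells; timing: 90 min dye loading and 20 min compound exposure, both at room temperature; technique: kinetic FluxOR thallium fluorescence, 10-s 1-Hz baseline, 110-s post-stimulus read; read-out basis: B score of baseline-normalized fluorescence ratio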
hERG rescue – hERG rescue from dofetilide block, primary screen, cell-based, CHO-hERG, FluxOR thallium flux, dofetilide IC70 | Voltage-gated inwardly rectifying potassium channel KCNH2 (Homo sapiens), Q12809 | dofetilide IC70 present | activation (rescue from dofetilide block), less the hit threshold, % at 10 µM | hit rate 0.51% among 310,000 | AID 1511, 2009;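 active = activation above the mean of controls blocked by dofetilide plus 5 SD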;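 also: thallium influx through hERG after potassium depolarization seen as dye fluorescence rise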
KCNK3 block – human KCNK3 channel inhibitors, primary screen, CHO cells, FluxOR thallium flux, B-score; FluxOR fluorescence; hits give low values; hit rate 0.84% among 340,000; Potassium channel subfamily K member 3 (Homo sapiens), O14649; B-score at 10 µM;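 active = B-score under library mean minus 4 SD, starting fluorescence ratio at most library mean plus 5 SD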;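 also: more negative B-score means stronger inhibition of thallium flux through KCNK3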
KCNQ1 inh – inhibitors of human KCNQ1 channel, primary screen, cell-based, thallium flux, high-throughput; CHO-K1 KCNQ1, FluxOR thallium flux fluorescence; hits give high values; B-score at 10 µM; hit rate 1.3% among 310,000; AID 2642, 2010;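 active = compounds whose thallium flux B-score, printed positive for inhibition, exceeds three library SD while starting fluorescence stays within three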;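 also: channel opened by potassium depolarization with thallium stimulus after 20 min compound exposure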
KCNK9 inh – KCNK9 potassium channel inhibitors, primary screen, HEK293 cells, thallium flux; hit rate 1.2% among 310,000; B-score at 10 µM; FluxOR thallium flux fluorescence; hits give low values;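 active = ratio B-score over 3 SD below the library mean, with starting fluorescence within 5 SD of its mean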;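 also: negative B-score means less thallium flux so channel inhibition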
KCNK9 inh conf – KCNK9 potassium channel inhibitors, confirmation, HEK293 cells, thallium flux, duplicate. FluxOR thallium flux fluorescence. shares compounds with KCNK9 inh. hit rate 43% among 4,900. inhibition, % at 10 µM;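 active = thallium signal inhibited by more than 5 SD of the compound-free buffer control wells, on both duplicate plates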;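 also: 0% = assay buffer control wells without compound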
Kir21 sel – mouse Kir2.1 channel inhibition, confirmation, selectivity assay for KCNK9 modulator project, cell-based, HEK293, thallium flux; shares compounds with KCNK9 inh; Kir2.1 cells, FluxOR thallium flux fluorescence; inhibition, % at 10 µM; hit rate 4% among 4,900;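 active = thallium signal drop more than 5 SD beyond the mean of the no-compound control wells, seen in both duplicate plates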;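 also: signal is fluorescence rise after thallium addition divided by baseline fluorescence; plate controls were assay buffer only for no effect and full block by chlorpromazine control for full effect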
Target sequence (P35561 whole entry, looked up): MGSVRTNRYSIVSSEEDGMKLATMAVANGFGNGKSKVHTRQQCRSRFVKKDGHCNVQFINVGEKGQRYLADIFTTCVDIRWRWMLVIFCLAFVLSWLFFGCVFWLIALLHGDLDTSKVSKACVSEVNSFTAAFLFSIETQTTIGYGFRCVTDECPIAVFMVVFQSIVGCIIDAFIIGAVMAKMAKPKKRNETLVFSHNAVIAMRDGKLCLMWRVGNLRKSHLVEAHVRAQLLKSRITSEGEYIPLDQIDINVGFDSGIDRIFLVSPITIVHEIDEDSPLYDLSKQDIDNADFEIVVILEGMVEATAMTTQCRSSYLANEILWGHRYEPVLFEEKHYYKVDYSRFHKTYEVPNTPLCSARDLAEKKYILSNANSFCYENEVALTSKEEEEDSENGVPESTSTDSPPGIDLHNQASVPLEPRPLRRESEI
HEK293 Tl ctr – thallium flux in non-induced HEK293 cells, confirmation, counter-screen for KCNK9 inhibitor project, cell-based, second counter screen, non-induced KCNK9-HEK293; shares compounds with KCNK9 inh; FluxOR thallium flux; inhibition, % at 10 µM; hit rate 40% among 4,900;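 active = thallium signal drop beyond 5 SD of the untreated control mean, on both duplicate plates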;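 also: plate controls were buffer only IC0 wells for no effect and SID17386958 at its maximal inhibitory level for full effect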
Starred values were filed as active, the others as inactive.

Screening CC(C)C[C@@H](CNCC(=O)[C@H](C)NC(=O)c1[nH]cnc1C(=O)N[C@@H](C)CN)NC(=O)c1nc[nH]c1C(=O)N[C@@H](CC(=O)O)C(=O)O returned KCNK3 block inactive.
`COc1ccc(S(=O)(=O)Nc2c(C)nc3nc(C)[nH]n3c2=O)cc1` gave KCNQ1 act inactive, hERG rescue -6.1, KCNK3 block inactive, KCNQ1 inh inactive, KCNK9 inh inactive, KCNK9 inh conf inactive, Kir21 sel inactive and HEK293 Tl ctr inactive.
N#C/C(=C/c1ccc(OCc2ccc(C(=O)O)cc2)c(Br)c1)c1cccc(F)c1 was read as KCNQ1 act inactive, hERG rescue -10.7, KCNK3 block inactive, KCNQ1 inh inactive, KCNK9 inh inactive, KCNK9 inh conf inactive, Kir21 sel inactive and HEK293 Tl ctr inactive.
O=C(COC(=O)/C=C/c1ccco1)NCCN1C(=O)CSC1=O was read as KCNK3 block inactive.
COc1ccc(NC(=O)N(C)C[C@H]2Oc3c(NC(=O)C4CCCCC4)cccc3C(=O)N([C@H](C)CO)C[C@@H]2C)cc1 was read as KCNK3 block inactive.
`CC(Oc1ccc(Br)cc1)c1nc2c3ccccc3nc(=S)n2[nH]1` (centres undefined) gave KCNQ1 act 10*, hERG rescue 0.3, KCNK3 block inactive, KCNQ1 inh inactive, KCNK9 inh inactive, KCNK9 inh conf inactive, Kir21 sel inactive and HEK293 Tl ctr inactive.
For Clc1cccc(NCc2nnc(SCc3ccc(Cl)cc3Cl)o2)c1 the results were KCNQ1 act inactive, hERG rescue -6.4, KCNK3 block inactive, KCNQ1 inh inactive, KCNK9 inh inactive, KCNK9 inh conf inactive, Kir21 sel inactive and HEK293 Tl ctr 31.5%*.
Cc1ccc(C(=O)N2CCOCC2)cc1S(=O)(=O)N1CCCCC1 was read as KCNQ1 act inactive, hERG rescue -8.5, KCNK3 block inactive, KCNQ1 inh inactive and KCNK9 inh inactive.
Screening CCOC(=O)Cc1cnc(NC(=O)CSc2nc(C)cc(C)n2)s1 returned KCNQ1 act inactive, hERG rescue -17.0, KCNK3 block inactive, KCNQ1 inh inactive, KCNK9 inh inactive, KCNK9 inh conf inactive, Kir21 sel inactive and HEK293 Tl ctr inactive.
`Cc1ccc(C(=O)N/N=C2\SCC(=O)N2c2cc(C)ccc2C)cc1` gave KCNQ1 act inactive, hERG rescue -11.3, KCNK3 block inactive, KCNQ1 inh inactive, KCNK9 inh inactive, KCNK9 inh conf inactive, Kir21 sel inactive and HEK293 Tl ctr inactive.
CCCC(Oc1ccc(Br)cc1)c1nc2c3cc(OC)c(OC)cc3nc(=S)n2[nH]1 (centres undefined) was read as KCNQ1 act inactive, hERG rescue -14.3, KCNK3 block inactive, KCNQ1 inh inactive, KCNK9 inh inactive, KCNK9 inh conf inactive, Kir21 sel inactive and HEK293 Tl ctr inactive.
COc1ccc(OC)c(-c2csc(NC(=O)CSc3ccc(Br)cc3)n2)c1 was read as KCNQ1 act inactive, hERG rescue -5.8, KCNK3 block inactive, KCNQ1 inh inactive and KCNK9 inh inactive.
For COCc1ccccc1C1=CC(=O)C[C@H](c2ccc(OC)cc2)C1 the results were KCNK3 block inactive.
Screening Cc1noc(N)c1C(=O)Nc1ccccc1F returned KCNQ1 act inactive, hERG rescue -6.5, KCNK3 block inactive, KCNQ1 inh inactive, KCNK9 inh -9.47*, KCNK9 inh conf inactive, Kir21 sel inactive and HEK293 Tl ctr inactive.
`COC(=O)C(Cc1ccc(OC(=O)c2ccc(C)cc2)cc1)N1Cc2ccccc2C1=O` (centres undefined) gave KCNQ1 act inactive, hERG rescue -3.9, KCNK3 block inactive, KCNQ1 inh inactive, KCNK9 inh inactive, KCNK9 inh conf inactive, Kir21 sel inactive and HEK293 Tl ctr inactive.
For Cc1cccc(N2CCN(C(=O)Cc3ccc(Br)cc3)CC2)c1C the results were KCNQ1 act inactive, hERG rescue -16.6, KCNK3 block inactive, KCNQ1 inh inactive, KCNK9 inh inactive, KCNK9 inh conf inactive, Kir21 sel inactive and HEK293 Tl ctr 26.5%*.
CCn1c(SCC(=O)NCCc2ccccc2)nc2c([nH]c3ccccc32)c1=O was read as KCNQ1 act inactive, hERG rescue 2.5, KCNK3 block inactive, KCNQ1 inh inactive and KCNK9 inh inactive.
For O=[N+]([O-])c1cc(Br)c(Nc2ccccc2)c([N+](=O)[O-])c1 the results were KCNQ1 act inactive, hERG rescue -6.4, KCNK3 block inactive, KCNQ1 inh inactive and KCNK9 inh inactive.
O=C(Nc1cccc(-c2nnc(-c3ccccc3)o2)c1)c1ccc(Br)o1 was read as KCNQ1 act inactive, hERG rescue -2.5, KCNK3 block inactive, KCNQ1 inh inactive, KCNK9 inh -19.8*, KCNK9 inh conf 44.0%*, Kir21 sel inactive and HEK293 Tl ctr inactive.
Screening CCOc1ccccc1N1CCN(C/C=C/c2ccc(N(C)C)cc2)CC1 returned KCNQ1 act inactive, hERG rescue -9.4, KCNK3 block inactive, KCNQ1 inh inactive, KCNK9 inh inactive, KCNK9 inh conf inactive, Kir21 sel inactive and HEK293 Tl ctr inactive.
COC(=O)C(NC(=O)c1ccccc1C)(Nc1ncc(S(=O)(=O)c2ccc([N+](=O)[O-])cc2)s1)C(F)(F)F (centres undefined) was read as KCNQ1 act inactive, hERG rescue -12.3, KCNK3 block inactive, KCNQ1 inh inactive, KCNK9 inh inactive, KCNK9 inh conf inactive, Kir21 sel inactive and HEK293 Tl ctr inactive.
COc1cc(Cl)cc2c1Sc1ccccc1/C2=C/CCN(C)C was read as KCNQ1 act inactive, hERG rescue -19.4, KCNK3 block inactive, KCNQ1 inh inactive, KCNK9 inh inactive, KCNK9 inh conf inactive, Kir21 sel inactive and HEK293 Tl ctr inactive.
